Laboratory results: ChEMBL document CHEMBL1158956, “Biologically active metabolites from Xenorhabdus spp., Part 2. Benzopyran-1-one derivatives with gastroprotective activity” (1991)
Values after ≈ are worked out from the molar mass of the structure shown. Active and inactive are the calls of the source. The calls are words filed in the database; no cut-off is given here.

Assays:
Proteus mirabilis = assay: Antimicrobial activity against Proteus mirabilis C977; format: functional
Method in brief: (§1)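 MIC by blood agar screen: DST agar with 10% defibrinated horse blood; inocula were undiluted overnight broth cultures; plates incubated aerobically overnight at 37°.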

Citrobacter freundii = assay: Antimicrobial activity against Citrobacter freundii ES; format: functional; method in brief: as §1
Aspergillus fumigatus = assay: Antimicrobial activity against Aspergillus fumigatus at […] after 2 days by tube dilution method; format: functional, organism-based
Method in brief: (§2)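 Tube dilution MIC in defined medium (Yeast Nitrogen Base + 1% glucose) and complex medium (Sabouraud's glucose broth); compound dissolved in DMSO, final DMSO <1%; tenfold dilutions 100 to 0.1 μg/ml; inoculum 10^4 spores/ml; 2 days at 37°.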

Klebsiella aerogenes = assay: Antimicrobial activity against Klebsiella aerogenes A; format: functional; method in brief: as §1
Corynebacterium xerosis = assay: Antimicrobial activity against Corynebacterium xerosis NCTC 9755; format: functional; method in brief: as §1
Staphylococcus aureus [1] = assay: Antimicrobial activity against Staphylococcus aureus Oxford NCTC 6571; format: functional; method in brief: as §1
Pseudomonas aeruginosa = assay: Antimicrobial activity against Pseudomonas aeruginosa 1771P; format: functional; method in brief: as §1
Candida parapsilosis = assay: Antimicrobial activity against Candida parapsilosis at 128 ug/ml after 2 days by twofold dilution method; format: functional, organism-based
Method in brief: (§3)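 Microtiter MIC with twofold dilutions in defined (Yeast Nitrogen Base + 1% glucose) and complex (Sabouraud's glucose) broth; compound from DMSO stock, final DMSO <1%; inocula 10^3 and 10^5 cells/ml; incubated 2 days at 37°.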

Rattus norvegicus [2] = assay: Antiulcerogenic activity in stress-induced Wistar rat assessed as protection from ulcer at 5 mg/kg, po; format: functional
Escherichia coli [3] = assay: Antimicrobial activity against Escherichia coli 10418; format: functional; method in brief: as §1
Staphylococcus aureus [4] = assay: Antimicrobial activity against Staphylococcus aureus V573; format: functional; method in brief: as §1
Micrococcus luteus = assay: Antimicrobial activity against Sarcina lutea ATCC 8740; format: functional; method in brief: as §1
Escherichia coli [5] = assay: Antimicrobial activity against Escherichia coli ESS; format: functional; method in brief: as §1
Aspergillus niger = assay: Antimicrobial activity against Aspergillus niger at […] after 2 days by tube dilution method; format: functional, organism-based; method in brief: as §2
Priestia megaterium = assay: Antimicrobial activity against Bacillus megaterium NCIB 9376; format: functional; method in brief: as §1
Salmonella typhimurium = assay: Antimicrobial activity against Salmonella Typhimurium CT10; format: functional, Salmonella enterica subsp. enterica serovar Typhimurium; conditions: Salmonella enterica; method in brief: as §1
Rattus norvegicus [6] = assay: Antiulcerogenic activity in stress-induced Wistar rat assessed as protection from ulcer at 10 mg/kg, po; format: functional
Rattus norvegicus [7] = assay: Antiulcerogenic activity in stress-induced Wistar rat assessed as protection from ulcer at 25 mg/kg, po; format: functional
Streptococcus sanguinis = assay: Antimicrobial activity against Streptococcus sanguis ATCC 10556; format: functional; method in brief: as §1
Escherichia coli [8] = assay: Antimicrobial activity against Escherichia coli DCO; format: functional; method in brief: as §1
Streptococcus pyogenes = assay: Antimicrobial activity against Streptococcus pyogenes CN10; format: functional; method in brief: as §1
Trichophyton rubrum = assay: Antimicrobial activity against Trichophyton rubrum at 128 ug/ml after 11 days by twofold dilution method; format: functional, organism-based
Enterobacter cloacae = assay: Antimicrobial activity against Enterobacter cloacae N1; format: functional; method in brief: as §1
[9] = tested on: Trichophyton mentagrophytes; assay: Antimicrobial activity against Trichophyton mentagrophytes at 128 ug/ml after 11 days by twofold dilution method; format: functional, organism-based
Candida albicans = assay: Antimicrobial activity against Candida albicans at 128 ug/ml after 2 days by twofold dilution method; format: functional, organism-based; method in brief: as §3
Acinetobacter lwoffii = assay: Antimicrobial activity against Acinetobacter lwoffii BRL 2400; format: functional; method in brief: as §1
Cryptococcus neoformans = assay: Antimicrobial activity against Cryptococcus neoformans; format: functional; method in brief: as §3

Row | MIC (Proteus mirabilis) | MIC (Citrobacter freundii) | MIC (Klebsiella aerogenes) | MIC (Corynebacterium xerosis) | MIC (Staphylococcus aureus [1]) | MIC (Pseudomonas aeruginosa) | MIC (Escherichia coli [3]) | MIC (Staphylococcus aureus [4]) | MIC (Micrococcus luteus) | MIC (Escherichia coli [5]) | MIC (Priestia megaterium) | MIC (Salmonella typhimurium) | MIC (Streptococcus sanguinis) | MIC (Escherichia coli [8]) | MIC (Streptococcus pyogenes) | MIC (Enterobacter cloacae) | MIC (Acinetobacter lwoffii) | SMILES | Activity (Rattus norvegicus [6]) | Activity (Rattus norvegicus [7]) | also measured
1 | > 100 µg/mL | > 100 µg/mL | > 100 µg/mL | 5 µg/mL (≈ 12.3 µM) | 5 µg/mL (≈ 12.3 µM) | > 100 µg/mL | 50 µg/mL (≈ 123 µM) | > 100 µg/mL | 5 µg/mL (≈ 12.3 µM) | 2.5 µg/mL (≈ 6.15 µM) | 5 µg/mL (≈ 12.3 µM) | > 100 µg/mL | 10 µg/mL (≈ 24.6 µM) | > 100 µg/mL | 5 µg/mL (≈ 12.3 µM) | > 100 µg/mL | 5 µg/mL (≈ 12.3 µM) | CC(C)CC(NC(=O)C(O)C(O)C1CCCN1)C1Cc2cccc(O)c2C(=O)O1 (stereo unspecified) [XENOCOUMACIN 2] | 61% | 70% | Activity (Aspergillus fumigatus): inactive; Activity (Candida parapsilosis): inactive; Activity (Rattus norvegicus [2]): 26%; Activity (Aspergillus niger): inactive; Activity (Trichophyton rubrum): inactive; Activity [9]: inactive; Activity (Candida albicans): inactive
2 | > 100 µg/mL | > 100 µg/mL | > 100 µg/mL | 1 µg/mL (≈ 2.15 µM) | 10 µg/mL (≈ 21.5 µM) | > 100 µg/mL | 2.5 µg/mL (≈ 5.37 µM) | 25 µg/mL (≈ 53.7 µM) | 1 µg/mL (≈ 2.15 µM) | 0.5 µg/mL (≈ 1.07 µM) | 2.5 µg/mL (≈ 5.37 µM) | > 100 µg/mL | 10 µg/mL (≈ 21.5 µM) | 10 µg/mL (≈ 21.5 µM) | 1 µg/mL (≈ 2.15 µM) | > 100 µg/mL | 2.5 µg/mL (≈ 5.37 µM) | CC(C)CC(NC(=O)C(O)C(O)C(N)CCCNC(=N)N)C1Cc2cccc(O)c2C(=O)O1 (stereo unspecified) [XENOCOUMACIN 1] | 8% | 74% | MIC (Cryptococcus neoformans): 0.125 µg/mL (≈ 0.268 µM)
